The values below come from publication PMC9091492 (RSC Advances, 2018).

Format in all cases: cell-based
A short description of data set [1]: MTT cytotoxic assay, HepG2. The note with it: human, HepG2 cells. In short, it runs like this:
(§1)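 Cells grown in RPMI-1640 with 10% fetal bovine serum, 5% CO2, 37 °C. Seeded at 5 × 10^4 cells per mL, 24 h to form a monolayer, then medium replaced with fresh medium plus test compound at 50, 25, 12.5, 6.25, 3.125, 1.5625 μg mL−1. After 3 days, MTT 4 h, formazan in DMSO, OD 570 nm. Inhibition rate from OD versus control, IC50 calculated; three individual experiments, mean ± SD; adriamycin positive control.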
A general note: Formazan colour is commonly taken as a measure of viable cells.

A short description of data set [2]: MTT cytotoxic assay, HeLa. The note with it: human, HeLa cells. In a few lines:
as §1

A short description of data set [3]: MTT cytotoxic assay, A549. The note with it: human, A549 cells. In a few lines: as §1

Each structure is given as a SMILES string.

Regarding `COc1cccc2c1C(=O)c1c(O)c3c(c(O)c1C2=O)C[C@@](O)(C(=O)CO)C[C@@H]3O[C@H]1C[C@H](N)[C@H](O)[C@H](C)O1` [Adriamycin, adriamycin], the IC50 at 3 days in data set [1] is 1250 ± 40 nM; in data set [2] it was 480 ± 70 nM; in data set [3], 680 ± 60 nM.

For orientation: IC50 means the concentration that inhibits the measured activity by half. Higher therefore signals a need for much substance.
